CXCR6 block: blocks human CXCR6 beta-arrestin recruitment | inhibition, % at 20 µM | AID 602244 | hit rate 0.36% among 360,000 | O00574 | CHO-K1 PathHunter CXCR6 beta-arrestin, luminescence; in the data active = inhibition above about 34%, passing the limit was not always enough;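 note: antagonist mode with CXCL16 agonist at 10 nM final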
APJ antag: blocks the human apelin receptor APJ | P35414 | CHO-K1 APJ beta-arrestin complementation, luminescence | inhibition, % at 20 µM | hit rate 0.32% among 330,000;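 active = inhibition above about 40% at 20 µM, limit read from the data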;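 note: cells challenged with 10 nM apelin-13 agonist together with compound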
m5-HT2A agonist: mouse HTR2A agonism via beta-arrestin recruitment. P35363. CHO-K1 mHTR2A beta-arrestin complementation, luminescence; percent of 30 µM serotonin response. activation, % at 7.6 µM. hit rate 0.66% among 360,000. AID 624169;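 active = activation above a run cutoff, the mean activation of all tested compounds plus 3 SD, cut at about 14% in these data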
APJ ag: activates the human apelin receptor APJ; P35414; CHO-K1 APJ PathHunter beta-arrestin, luminescence; 0% DMSO wells, 100% apelin; activation, % at 20 µM; hit rate 0.11% among 330,000;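 active = activation more than six SD over the plate average, tested at 20 µM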
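Assay system: CHO-K1 cells stably expressing ProLink-tagged human APJ and arrestin–beta-gal acceptor. Compound dosing: 20 µM single point, 1% DMSO. Times: 16-18 h seeding, 90 min dark compound exposure, 60 min detection. Detection: beta-gal luminescence. Evaluation: APJ–arrestin association signal. Controls: negative DMSO alone, positive Apelin-13 at 10 nM.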
CCR6 antag: CCR6 (human) receptor antagonism; P51684; CHO-K1 CCR6 PathHunter beta-arrestin, luminescence, CCL20-stimulated; inhibition, % at 20 µM; hit rate 0.49% among 340,000; AID 493098;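 active = compounds whose inhibition of the agonist-driven luminescence signal at 20 µM reaches about 50%, limit read from the data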;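 note: cells stimulated with CCL20 at 14 nM final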
EBI2 antag: EBI2 (human) antagonism; P32249; EBI2 beta-arrestin recruitment, luminescence, 7a,25-OHC stimulated; inhibition, % at 5 µM; hit rate 0.81% among 360,000; AID 651636; in the data active = inhibition above about 38%;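 note: enzyme fragment complementation signal reports receptor beta-arrestin coupling in cells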
Target sequence (P32249 whole entry, looked up, the tested form may be a part): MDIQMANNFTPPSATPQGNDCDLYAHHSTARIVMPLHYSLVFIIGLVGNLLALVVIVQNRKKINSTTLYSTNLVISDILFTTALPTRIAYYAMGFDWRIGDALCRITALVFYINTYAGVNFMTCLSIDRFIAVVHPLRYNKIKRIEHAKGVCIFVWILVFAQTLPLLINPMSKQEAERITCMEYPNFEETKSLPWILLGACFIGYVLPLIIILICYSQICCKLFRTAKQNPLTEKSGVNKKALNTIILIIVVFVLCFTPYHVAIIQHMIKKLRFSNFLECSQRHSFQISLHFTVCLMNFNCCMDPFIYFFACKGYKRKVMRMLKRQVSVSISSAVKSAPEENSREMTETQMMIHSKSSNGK
OPRM1 ag: OPRM1 agonism in mouse HTR2A counterscreen. hit rate 5.3% among 2,300. U2OS OPRM1 beta-arrestin PathHunter, luminescence; DMSO 0%, DAMGO 9.3 µM 100%. activation, % at 9.3 µM. shares compounds with m5-HT2A agonist;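 active = mean activation above the mean of DMSO-only wells plus 3 SD, cut at about 0.5% in these data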
m5-HT2A ag conf: mouse HTR2A agonism confirmed; AID 624381; hit rate 19% among 2,300; shares compounds with m5-HT2A agonist; activation, % at 7.6 µM; CHO-K1 PathHunter beta-arrestin recruitment, luminescence; DMSO 0%, 30 µM serotonin 100%;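 active = mean activation across triplicates above the hit threshold derived in the original primary screen, cut at about 15% in these data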
Numbers stand for hits; - = inactive; . = no result given. This is a sample that favours compounds with a hit; in the whole collection about 2.1% have one here.

SMILES | CXCR6 block | APJ antag | m5-HT2A agonist | APJ ag | CCR6 antag | EBI2 antag | OPRM1 ag | m5-HT2A ag conf
CC[C@@H]1C=C(C(=O)O)[C@H](c2ccc(Cl)cc2)N1S(=O)(=O)c1ccc(C)cc1 | - | - | 16.6 | - | - | - | - | -
NC(=O)C1(NC(=O)[C@@H]2CC3(CC(c4cccc(NC(=O)[C@@H]5CCC(=O)N5)c4)=NO3)CN2C(=O)Cc2ccc(Cl)cc2)CC1 (stereo partly drawn) | - | - | - | - | - | - | . | .
COc1cc(C(c2nnnn2C(C)(C)C)N2CCN(c3nc4ccccc4s3)CC2)ccc1O (stereo not drawn) | - | - | 29 | - | - | - | - | -
Oc1ccccc1C=NNC(=S)NC1CC2C=CC1C2 (stereo not drawn) | - | . | 18.7 | . | . | - | - | -
COc1ccc(C2/C(=C(\O)c3ccc4c(c3)OCCO4)C(=O)C(=O)N2Cc2cccnc2)cc1OC (stereo not drawn) | - | - | 19.9 | - | - | - | - | -
CCCNC(=O)C1(C)CCN(Cc2cccc(OC(=O)c3ccccc3)c2)C1 (stereo not drawn) | - | . | - | . | . | - | . | .
CC(=O)Nc1ccc(S(=O)(=O)NCCC(=O)OC(C)C(=O)NC2(C#N)CCCCC2)cc1 (stereo not drawn) | - | - | - | - | - | - | . | .
OC(COCc1cccs1)CN1CCN(c2ccccc2Cl)CC1 (stereo not drawn) | - | - | - | - | - | - | . | .
CCOC(=O)c1ccccc1NC(=O)CN1CCC(n2nnc3cc(C(F)(F)F)ccc32)CC1 | - | - | - | - | - | - | . | .
c1ccc(Nc2nc(N3CCCCC3)nc(N3CCNCC3)n2)cc1 | - | - | 55 | - | - | - | - | 31
C[C@@]12CCC3[C@@](CCC4[C@@]3(C)CCC[C@@]4(C)C(=O)N3CCCCC3)(CC1=O)C2 (stereo partly drawn) | - | - | 14 | - | - | - | - | -
O=C(Nc1nnc([C@@H]2O[C@H](CO)[C@@H](O)[C@H]2O)s1)Nc1ccccc1C(F)(F)F | - | . | - | . | . | - | . | .
Cc1ccc(-c2csc(NC(=O)c3cccc(C)c3)c2C(=O)O)cc1 | - | - | 15 | - | - | - | - | -
COc1cc(OC)cc(C(=O)NCC(=O)N2CCN(Cc3ccccc3)CC2)c1 | - | - | - | - | - | - | . | .
Cc1ccc([C@@H]2CC=C(C(=O)O)[C@H](c3ccc(C(C)(C)C)cc3)N2S(=O)(=O)c2ccc(C)cc2)cc1 | - | - | 24.1 | - | - | - | - | -
O=C(Nc1ccc(Cl)cc1)c1ccc2sc([C@@H]3O[C@H](CO)[C@H](O)[C@H](O)[C@H]3O)nc2c1 | - | . | - | . | . | - | . | .
O=C(c1cc2ccccn2n1)N1CCN(c2ccccn2)CC1 | - | - | 17 | - | - | - | - | -
CC1(C)CC=CC(COC(=O)c2ccccc2C(=O)O)C1 (stereo not drawn) | - | . | - | . | - | - | . | .
CC(C)CC(NC(=O)C1CCCN1C(=O)OC(C)(C)C)C(=O)NCC(N)=O (stereo not drawn) | - | . | - | . | - | - | . | .
O=C(c1cccc(Cl)c1)N1CCN(S(=O)(=O)c2ccc(Cl)s2)CC1 | - | - | 15.7 | - | - | - | - | -
CCOC(=O)C1(C)Oc2ccccc2C(C(=O)OC)=C1C(=O)OC (stereo not drawn) | - | . | 19.7 | . | - | - | - | -
Cc1cccc(C)c1NC(=O)NN=C1CCCCC1 | - | - | 16 | - | - | - | - | -
CN(C(=O)c1cccc(NC(=O)Cc2cccc(NC(=O)C3CCCN(C(=O)C4CCCCC4)C3)c2)c1)C1CCC1 (stereo not drawn) | - | . | - | . | - | - | . | .
O=[N+]([O-])c1ccc2nc(Cl)nc(-c3ccccc3)c2c1 | - | - | - | - | - | - | . | .
CS(=O)(=O)CCC(C(=O)OCc1ccc(Cl)cc1)N1C(=O)c2ccccc2C1=O (stereo not drawn) | - | - | 17 | - | - | - | - | -
SMILES | CXCR6 block | APJ antag | m5-HT2A agonist | APJ ag | CCR6 antag | EBI2 antag | OPRM1 ag | m5-HT2A ag conf
COc1ccc([C@H]2CC(=O)C=C(c3cccc(CO)c3)C2)cc1 | - | - | 15 | - | - | - | - | -
CCOC(=O)C1=NOC2COC3(CCN(c4ncccn4)CC3)OCC12 (stereo not drawn) | - | - | 14.8 | - | - | - | 0.6 | -
O=C(OCC(=O)N1CCc2ccccc2C1)c1cc(=O)[nH]c2ccccc12 | - | - | - | - | - | - | . | .
CC(C)c1cc(=O)[nH]c(N2CCN(Cc3ccc4c(c3)OCO4)CC2)n1 | - | - | 20.2 | - | - | - | - | 19.4
Cc1ccc(C(=O)Nc2cccc(C(F)(F)F)c2)cc1NC(=O)c1c[nH]c2cc(C(F)(F)F)ccc2c1=O | - | - | - | - | - | - | . | .
COC1C=CC=C(C)C(=O)NC2=CC(=O)C(N)=C(CC(C)CC(OC)C(O)C(C)C=C(C)C1OC(N)=O)C2=O (stereo not drawn) | - | . | - | . | - | - | . | .
CCCCn1c(N)c(N(CC(C)C)C(=O)C2CCN(S(=O)(=O)c3ccc(OCC)cc3)CC2)c(=O)[nH]c1=O | - | - | - | - | - | - | . | .
Oc1ccc(C(c2nnnn2CCc2ccccc2)N2CCN(c3nc4ccccc4s3)CC2)cc1 (stereo not drawn) | - | - | 22 | - | - | - | - | -
Cc1cc(=O)[nH]c(N=N/C(=N/Nc2ccccc2C)c2ccccc2)n1 | - | - | - | - | - | - | . | .
C/C(=N\Nc1nncc2ccccc12)c1cccc(OC(F)F)c1 | - | - | - | - | - | - | . | .

High-throughput results from PubChem.
